Source: PubChem BioAssay
Only some compounds are listed: those with a hit (about 2.3% of all), similar ones and a draw of the others.
TRPC4 inh: blocks the mouse TRPC4 cation channel; actives 0.39% (n = 300,000); AID 2247; Q9QUQ5; B-score at 10 µM; HEK293 TRPC4beta/mu-opioid, DAMGO-evoked Fluo4 calcium flux; active compounds read low;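 active = B-score over 3 SD under the library average, no early fluorescence shift, positive overall ratio signal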
Target sequence (Q9QUQ5 whole entry, looked up): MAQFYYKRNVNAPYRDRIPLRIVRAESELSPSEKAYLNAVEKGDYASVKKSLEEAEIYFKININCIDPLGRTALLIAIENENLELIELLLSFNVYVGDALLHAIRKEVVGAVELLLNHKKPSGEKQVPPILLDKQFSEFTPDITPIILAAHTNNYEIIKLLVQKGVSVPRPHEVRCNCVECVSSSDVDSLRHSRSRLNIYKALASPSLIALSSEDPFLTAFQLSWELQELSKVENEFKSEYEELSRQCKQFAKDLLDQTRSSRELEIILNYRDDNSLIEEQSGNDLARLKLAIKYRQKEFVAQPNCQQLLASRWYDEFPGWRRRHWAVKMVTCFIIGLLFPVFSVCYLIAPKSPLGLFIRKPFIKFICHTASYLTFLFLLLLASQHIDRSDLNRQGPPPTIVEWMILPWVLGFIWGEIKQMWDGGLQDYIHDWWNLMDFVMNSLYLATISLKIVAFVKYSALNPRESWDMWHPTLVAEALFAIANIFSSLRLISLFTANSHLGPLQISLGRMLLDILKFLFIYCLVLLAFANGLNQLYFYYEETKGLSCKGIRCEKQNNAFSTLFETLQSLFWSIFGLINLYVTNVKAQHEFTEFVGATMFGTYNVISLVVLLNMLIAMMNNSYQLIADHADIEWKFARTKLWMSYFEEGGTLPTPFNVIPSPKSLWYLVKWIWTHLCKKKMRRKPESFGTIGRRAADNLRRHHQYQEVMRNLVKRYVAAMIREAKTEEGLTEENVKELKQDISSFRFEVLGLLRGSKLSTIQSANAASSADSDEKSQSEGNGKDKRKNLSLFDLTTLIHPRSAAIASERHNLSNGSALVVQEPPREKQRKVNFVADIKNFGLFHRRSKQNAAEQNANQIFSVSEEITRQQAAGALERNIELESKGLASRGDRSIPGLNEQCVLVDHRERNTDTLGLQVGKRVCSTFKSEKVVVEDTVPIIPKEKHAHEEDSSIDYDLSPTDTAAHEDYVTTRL
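Assay system – HEK293 line stably carrying TRPC4beta and mu-opioid receptor · Doses – single dose · Detection – Fluo4 calcium-dye fluorescence, kinetic read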
TRPC4 potent: TRPC4 (mouse) allosteric potentiation; Q9QUQ5; HEK293 TRPC4beta/mu-opioid, DAMGO EC20, Fluo-4 Ca2+ flux; active compounds read high; B-score at 10 µM; actives 0.42% (n = 310,000); AID 2227;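 active = B-score of calcium response area above 5 SD of library B-scores, with initial fluorescence ratio within 5 SD of library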;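 also: B-score of integrated fluorescence ratio over time as area under calcium response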
TRPC6 act: activators of mouse TRPC6 channel | Q61143 | actives 0.13% (n = 310,000) | B-score at 10 µM | HEK293-TRPC6 membrane potential dye fluorescence; active compounds read high;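 active = B-score of the integrated fluorescence ratio above library mean plus 3 SD, and starting fluorescence ratio within library mean plus 5 SD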;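 also: higher score means more depolarization so channel activation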
TRPC6 inhibitor: inhibitors of mouse TRPC6 channel | Q61143 | B-score at 10 µM | actives 1.1% (n = 310,000) | HEK293-TRPC6, membrane potential dye, ACh-evoked depolarization; active compounds read low;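 active = B-score under library mean minus 3 SD, initial fluorescence not abnormally high, positive integrated signal ratio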;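 also: B-score derived from integrated fluorescence ratio over the kinetic read; more negative B-score means stronger inhibition of depolarization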
TRPC4 act: opens the mouse TRPC4 cation channel. actives 0.49% (n = 310,000). Q9QUQ5. HEK293 TRPC4beta/mu-opioid, Fluo4 calcium fluorescence; active compounds read high. AID 2237. B-score at 10 µM;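 active = B-score above 5 SD of library B-scores, and initial fluorescence ratio not above library mean plus 5 SD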;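 also: positive B-score marks a calcium rise read as TRPC4 activation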
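Assay system: HEK293 stable line with TRPC4beta plus mu-opioid receptor. Times: dye 45 min RT, read 110 s. Measured by: kinetic Fluo4 calcium fluorescence. Measure: B score of integrated ratio. Controls: assay buffer as low control, maximal DAMGO as high control.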
The depositor's hits bear a star; i = inactive.

SMILES	TRPC4 inh	TRPC4 potent	TRPC6 act	TRPC6 inhibitor	TRPC4 act
COCCSc1ccccc1C(=O)N1CCN(Cc2ccccc2)CC1	i	i	i	i	i
COc1cccc(-c2nn(C)c3sc(C(=O)NCc4ccco4)cc23)c1	i	i	i	i	i
c1ccc2c(N3CCCCC3)nc(N3CCOCC3)nc2c1	-9*	i	i	i	i
CCCCN(CC)CCCNC(=O)c1cn(C)c2ccc(S(=O)(=O)N(C)C3CCCCC3)cc2c1=O	i	12*	i	i	i
CCc1cc(=O)oc2c(C)c(OCC(=O)N3CCC(C(=O)O)CC3)ccc12	i	i	i	i	i
Cc1nn(C(C)C)c(C)c1CN1CCCC(C(=O)c2cccc(OC(C)C)c2)C1 (stereo not drawn)	i	i	i	-8.2*	i
Cn1nnc2cc(C(=O)N3CCN(c4ccccn4)CC3)ccc21	i	i	i	i	i
Cc1cc(OCCCn2ccnc2)cc(C)c1Cl	i	i	i	i	104*
CC(C)(C)c1ccc(OCc2cnc(Cl)s2)cc1	i	i	i	i	i
Cc1ccc(-n2cnn(-c3ccc([N+](=O)[O-])cc3[N+](=O)[O-])c2=O)cc1	-6*	i	i	i	i
O=C1CC(O)(C(F)F)Oc2ccc3ccccc3c21 (stereo not drawn)	i	i	i	i	i
O=C(CN1CCCCC1)N1c2ccccc2Oc2ccccc21	-5*	i	i	i	i
Cc1ccc(O)c(NC(=O)c2cc3nc4c(c(C(F)(F)F)n3n2)CCc2ccccc2-4)c1	i	i	i	i	i
Cc1cc(N2CCN(c3ccc([N+](=O)[O-])c4cccnc34)CC2)c2ccccc2n1	i	i	i	i	i
CC(=O)c1ccc(NC(=O)C2C3C=CC(C3=C(c3ccccc3)c3ccccc3)C2C(=O)O)cc1 (stereo not drawn)	i	i	i	i	i
COCCn1c(SCC(=O)c2ccccc2)nc2ccccc2c1=O	-7*	i	i	i	i
CCOc1cc(/C=C2\C(=N)N3N=CSC3=NC2=O)ccc1OS(=O)(=O)c1ccccc1	-6*	i	i	i	i
Cc1ccc2c(c1)N(S(=O)(=O)c1ccc(CN3C(=O)c4cccnc4C3=O)s1)CCO2	i	i	i	i	i
CN1C(=O)CSC1=Nc1ccc(Br)cc1	i	i	i	i	i
CCN1CC(CN(C)Cc2cn(-c3cccc(C)c3)nc2-c2cccc(F)c2)CC1=O (stereo not drawn)	i	i	i	i	73*
Fc1ccc(C(c2nnnn2Cc2cccs2)N2CCN(C3CCCCC3)CC2)cc1 (stereo not drawn)	i	i	i	i	138*
C1CCN(c2nc(N3CCCC3)nc(N3CCNCC3)n2)C1	i	16*	i	i	i
CCOC(=O)C1(CC2CCCCO2)CCN(Cc2ccccc2-c2ccco2)CC1 (stereo not drawn)	i	i	i	i	78*
CC(C)CC(C(=O)Nc1ccccc1)N1C(=O)C2C3C=CC(C3)C2C1=O (stereo not drawn)	i	i	i	i	i
Cn1c(=O)c2c(nc(N3CCOCC3)n2CC(=O)C23CC4CC(CC(C4)C2)C3)n(C)c1=O	i	i	i	i	i
SMILES	TRPC4 inh	TRPC4 potent	TRPC6 act	TRPC6 inhibitor	TRPC4 act
CCCCN(CC)CCCNC(=O)c1cc2c(-c3ccc(OC)c(OC)c3)nn(C)c2s1	i	i	i	i	82*
O=C(Nc1nnc(-c2ccc3c(c2)CCCC3)o1)c1ccccc1	i	i	i	i	66*
CC1=C(C(=O)Nc2cc(C(=O)N3CCN(c4cccc(C)c4C)CC3)ccc2C)SCCO1	i	i	i	i	i
Cc1ccc(NC(=S)NC2CC3CCC(C2)N3Cc2ccco2)c(C)c1 (stereo not drawn)	i	i	i	i	116*
CN(C)C(CNC(=O)c1ccc2ccccc2n1)c1ccccc1 (stereo not drawn)	i	i	i	i	100*
CCCOc1ccc(-c2nc(SCc3ccccc3)[nH]c(=O)c2C#N)cc1OC	-7*	i	i	i	i
